Measurements reported in ChEMBL document CHEMBL1143585, “Synthesis of some cryptolepine analogues, assessment of their antimalarial and cytotoxic activities, and consideration of their antimalarial mode of action” (J Med Chem, 2005).

Columns and labels:
[1] = Ionization constant for the compound; type: physicochemical
[2] = test system: Plasmodium falciparum; experiment: […] accumulation into acidic parasitic food vacuole at pH=5.5; type: functional
[3] = target: T1, Histidine-rich protein PFHRP-II (Plasmodium falciparum) (UniProt P05227); experiment: Antiplasmodial activity as IC50 against Beta-hematin formation; type: functional
T1 sequence (whole entry): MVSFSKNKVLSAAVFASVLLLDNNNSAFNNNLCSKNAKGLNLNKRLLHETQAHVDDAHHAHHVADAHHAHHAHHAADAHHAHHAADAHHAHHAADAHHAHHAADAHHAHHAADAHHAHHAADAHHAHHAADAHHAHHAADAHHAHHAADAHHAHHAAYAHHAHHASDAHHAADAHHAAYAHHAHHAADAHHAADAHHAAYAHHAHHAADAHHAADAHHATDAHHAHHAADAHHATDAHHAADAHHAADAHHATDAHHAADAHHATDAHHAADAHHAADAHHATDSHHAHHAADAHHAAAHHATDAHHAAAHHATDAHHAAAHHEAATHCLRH
Method in brief: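 β-Hematin inhibition (BHIA) assay: hemin (0.4 µmol/well) in DMSO with compound at 0.25–2 (or 4) molar equivalents to hemin, in triplicate. Final DMSO was 25%. Formation started with 8 M acetate buffer pH 5.0, then 37 °C for 18 h. The centrifuged pellet was dissolved in 0.1 M NaOH and read at 405 nm. BHIA50 is the drug equivalents relative to hemin giving 50% inhibition.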

[4] = test system: MAC15A; experiment: Ratio of cytotoxic to that of antiplasmodial activity was determined; type: functional, Mus musculus
[5] = test system: MAC15A; experiment: Cytotoxicity against MAC15A mouse adenocarcinomas of the colon cells; type: functional, cell-based
Method in brief: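 MTT assay. MAC15A cells were seeded at 2 × 10^3 per well and attached overnight at 37 °C, 5% CO2. Drugs were dissolved in DMSO and diluted in medium (max 0.1% DMSO), eight wells per concentration, 96 h exposure. MTT (0.5 mg/mL) was then added for 24 h. Formazan was dissolved in DMSO and read at 550 nm. Survival is relative to vehicle control; IC50 from triplicate experiments.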

[6] = test system: Plasmodium falciparum; experiment: In vitro antiplasmodial activity for Plasmodium falciparum; type: functional, organism-based
Method in brief: (§1)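 P. falciparum K1 ring-stage cultures in human A+ erythrocytes (RPMI 1640, A+ serum, glucose), at 2.5% hematocrit and 1% parasitemia. Two-fold serial dilutions in duplicate, final DMSO ≤0.5%. Incubated 48 h at 37 °C under 93% N2/3% O2/4% CO2. Growth read as parasite lactate dehydrogenase activity (APAD/NBT, 550 nm). IC50 by linear regression; at least three separate determinations.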

[7] = test system: Mus musculus; experiment: In vivo antimalarial activity of compound against Plasmodium berghei was determined as suppression of parasitemia in mice (Mus musculus) at 25 mg/kg treated for 4 days; type: functional
Method in brief: (§2)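 Peters 4-day suppressive test in female BALB/c mice (18–20 g), five per group. Mice were infected iv with 1 × 10^7 P. berghei ANKA-infected erythrocytes. Drug was given ip daily for four consecutive days. Blood smears were taken on day 5, and % parasitemia suppression was calculated against untreated infected controls. Survival was recorded as days until signs of malaria illness.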

[8] = test system: Mus musculus; experiment: In vivo antimalarial activity of compound against Plasmodium berghei in mice (Mus musculus) at dose of 25 mg/kg treated for 4 days; type: functional; method in brief: as §2
[9] = organism: Mus musculus; experiment: Mean survival time taken as number of days before illness due to Plasmodium berghei in untreated mice (Mus musculus); type: functional
Method in brief: (§3)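 Peters' 4-day suppressive test in female BALB/c mice (18-20 g), five per group. Each mouse got 1 × 10^7 P. berghei ANKA-infected erythrocytes iv. Drug was given ip in 0.2 mL daily for 4 consecutive days. Survival time was the number of days before signs of malaria illness, compared with untreated infected controls.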

[10] = test system: Mus musculus; experiment: Mean survival time taken as number of days before illness due to Plasmodium berghei when mice (Mus musculus) treated with 25 mg/kg dose for 4 days; type: functional; method in brief: as §3
[11] = test system: Mus musculus; experiment: In vivo antimalarial activity of compound against Plasmodium berghei in mice (Mus musculus) at dose of 50 mg/kg treated for 4 days; type: functional
[12] = test system: Plasmodium falciparum; experiment: […] accumulation into acidic parasitic food vacuole (pH=5.5) relative to Cryptolepine; type: functional
Method in brief: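 Calculated from each compound's spectrophotometric pKa via a pH-trapping equation, assuming food-vacuole pH 5.5 and external pH 7.4. The result is expressed relative to cryptolepine's ratio. pKa came from UV spectra (0.05 mg mL-1) in at least seven buffers of pH 5.8–13.0, plus 0.1 M NaOH and 0.1 M HCl. pKa was taken as the midpoint of the λmax absorbance plot. Two experiments per compound.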

[13] = test system: Mus musculus; experiment: Mean survival time taken as number of days before illness due to Plasmodium berghei when mice (Mus musculus) treated with 50 mg/kg dose for 4 days; type: functional; method in brief: as §3
[14] = test system: Mus musculus; experiment: In vivo antimalarial activity of compound against Plasmodium berghei was determined as suppression of parasitemia in mice (Mus musculus) at 50 mg/kg treated for 4 days; type: functional
[15] = test system: Plasmodium falciparum; experiment: In vitro antiplasmodial concentration against multidrug-resistant Plasmodium falciparum K1; type: functional, organism-based; method in brief: as §1
[16] = test system: Plasmodium falciparum; experiment: Normalized IC50 as product of antiplasmodial IC50 and vacuolar accumulation IC50; type: functional, organism-based
[17] = test system: Mus musculus; experiment: Mean survival time taken as number of days before illness due to Plasmodium berghei when mice (Mus musculus) treated with 20 mg/kg dose for 4 days; c=toxic after the 2nd dose; type: functional, organism-based; parameters: dose 20 mg/kg
[18] = organism: Mus musculus; experiment: Mean survival time taken as number of days before illness due to Plasmodium berghei in […] mice (Mus musculus); c=toxic after the 2nd dose; type: functional, organism-based
[19] = test system: Mus musculus; experiment: In vivo antimalarial activity of compound against Plasmodium berghei was determined as suppression of parasitaemia in mice (Mus musculus) at 20 mg/kg treated for 4 days; c=toxic after the 2nd dose; type: functional, organism-based; parameters: dose 20 mg/kg
[20] = test system: Mus musculus; experiment: In vivo antimalarial activity of compound against Plasmodium berghei in mice (Mus musculus) at dose of 20 mg/kg treated for 4 days; c = toxic after 2nd dose; type: functional, organism-based; parameters: dose 20 mg/kg

SMILES	pKa [1]	Vascular accumulation ratio [2]	BHIA50 [3]	Ratio [4]	IC50 ([5]; Mus musculus, MAC15A) [µM]	IC50 ([6]; Plasmodium falciparum) [µM]	also measured
C[n+]1c2ccccc2cc2[nH]c3ccccc3c21.O=S(=O)([O-])O	11.8	79.43	1.64	–	–	–	–
C[n+]1c2cc(Cl)ccc2cc2[nH]c3ccc(Br)cc3c21.[Cl-]	–	–	–	30.8	1.14	0.037	–
C[n+]1c2ccc(Cl)cc2cc2[nH]c3ccc(Br)cc3c21.[Cl-]	–	–	–	57.7	1.73	0.03	Suppression of parasitemia [7]: 91.85%; Parasitemia [8]: 0.97%; Mean survival time [9]: 11.8 days; Mean survival time [10]: 15.4 days
C[n+]1c2cc(Cl)c(Cl)cc2cc2[nH]c3ccccc3c21.[Cl-]	–	–	–	9.33	3.32	0.356	–
C[n+]1c2ccc(F)cc2cc2[nH]c3ccccc3c21.[Cl-]	11.2	79.41	1.24	3.96	4.79	1.21	Parasitemia [11]: 5.98%; Ratio [12]: 1; Mean survival time [13]: 5 days; Suppression of parasitemia [14]: 55.1%; IC50 [15]: 1.21 µM; IC50 [16]: 1.21 µM; Mean survival time [9]: 5 days
C[n+]1c2ccccc2cc2[n-]c3ccccc3c21.Cl [CRYPTOLEPINE HYDROCHLORIDE]	–	–	–	8.98	3.95	0.44	Mean survival time [17]: Toxic after second dose; Mean survival time [18]: Toxic after second dose; Suppression of parasitemia [19]: Toxic after second dose; Parasitemia [20]: Toxic after second dose
C[n+]1c2ccccc2cc2[nH]c3cc(Cl)ccc3c21.[Cl-]	–	–	–	<8.15	–	–	IC50 ([5]; mac15a): 8.15 µM; IC50 [6]: > 1 µM
C[n+]1c2c(Cl)cccc2cc2[nH]c3ccccc3c21.[Cl-]	–	–	–	0.76	3.54	4.69	–
C[n+]1c2ccc(Br)cc2cc2[nH]c3ccc([N+](=O)[O-])cc3c21.[Cl-]	–	–	–	14.7	1.03	0.07	Suppression of parasitemia [7]: 90.75%; Parasitemia [8]: 1.34%; Mean survival time [9]: 6.4 days; Mean survival time [10]: 13 days
C[n+]1c2ccc(Cl)c(Cl)c2cc2[nH]c3ccccc3c21.[Cl-]	–	–	–	21.7	1.91	0.088	–
C[n+]1c2ccccc2c(Cl)c2[nH]c3cc(Cl)ccc3c21	7.35	37.94	0.96	–	–	–	IC50 [16]: 12.9 µM
C[n+]1c2ccc(Cl)cc2cc2[nH]c3ccccc3c21.[Cl-]	–	–	–	13.5	2.24	0.166	–
C[n+]1c2ccc(Br)cc2cc2[nH]c3ccccc3c21	10.2	79.3	0.63	–	–	–	–
Cc1ccc2cc3[nH]c4ccccc4c3[n+](C)c2c1.[Cl-]	–	–	–	23.6	3.51	0.149	–
C[n+]1c2ccccc2cc2[nH]c3cc(Cl)ccc3c21.[I-]	–	–	–	–	–	–	Mean survival time [9]: 9.6 days; Mean survival time [10]: 14 days
C[n+]1c2ccccc2cc2[nH]c3c([N+](=O)[O-])cccc3c21.[Cl-]	9.6	78.94	0.84	–	–	–	IC50 [16]: 6.85 µM
Cc1ccc2c(c1)cc1[nH]c3ccccc3c1[n+]2C.[Cl-]	–	–	–	9.81	4.11	0.419	–
Cc1ccc2cc3[nH]c4ccc(Br)cc4c3[n+](C)c2c1.[Cl-]	–	–	–	20	5.21	0.26	–
C[n+]1c2cc(Cl)ccc2cc2[nH]c3ccccc3c21.[Cl-]	–	–	–	3.9	1.75	0.448	–
COc1ccc2c(c1)cc1[nH]c3ccccc3c1[n+]2C.[Cl-]	11.4	79.43	1.96	4.54	4.31	0.95	Parasitemia [11]: 12.08%; Ratio [12]: 1; Mean survival time [13]: 5 days; Suppression of parasitemia [14]: 9.3%; IC50 [15]: 0.95 µM; IC50 [16]: 0.95 µM; Mean survival time [9]: 5 days
C[n+]1c2ccc(F)cc2cc2[nH]c3ccc(Br)cc3c21.[Cl-]	–	–	–	21.4	1.35	0.063	–
C[n+]1c2ccccc2cc2[nH]c3c([N+](=O)[O-])cc([N+](=O)[O-])cc3c21.[Cl-]	6.4	0.813	0.92	–	–	–	IC50 [16]: 0.0065 µM
